Values after ≈ are worked out from the molar mass of the structure shown.
Tests used:
[1] = fAUC/MIC in osteomyelitis patient cortical bone at 400 mg, po administered for every 24 hrs at PKPD breakpoint at 0.25 mg/liter; format: functional
Summary of the method: (§1)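 PKPD targets were derived by reverse engineering from success rates in clinical osteomyelitis studies, the expected AUCs at the doses used there, and published MIC distributions. Bone targets (total drug) use a ciprofloxacin bone/serum AUC ratio of 0.63. Concentration profiles were simulated for 10,000 patients given 400 mg orally q24h at steady state, without residual error, with serum protein binding assumed at 50%.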

[2] = fAUC/MIC in osteomyelitis patient cancellous bone at 400 mg, po administered for every 24 hrs at PKPD breakpoint at 0.25 mg/liter; format: functional; summary of the method: as §1
[3] = fAUC/MIC in osteomyelitis patient serum at 400 mg, po administered for every 24 hrs at PKPD breakpoint at 1 mg/liter; format: functional; summary of the method: as §1
[4] = fAUC/MIC in osteomyelitis patient cortical bone at 400 mg, po administered for every 24 hrs at PKPD breakpoint at 1 mg/liter; format: functional; summary of the method: as §1
[5] = fAUC/MIC in osteomyelitis patient cancellous bone at 400 mg, po administered for every 24 hrs at PKPD breakpoint at 1 mg/liter; format: functional; summary of the method: as §1
Staphylococcus aureus = assay: Antimicrobial activity against Staphylococcus aureus
[6] = fAUC/MIC in osteomyelitis patient serum at 400 mg, po administered for every 24 hrs at PKPD breakpoint at 0.375 mg/liter; format: functional; summary of the method: as §1
[7] = fAUC/MIC in osteomyelitis patient cortical bone at 400 mg, po administered for every 24 hrs at PKPD breakpoint at 0.5 mg/liter; format: functional; summary of the method: as §1
[8] = fAUC/MIC in osteomyelitis patient cancellous bone at 400 mg, po administered for every 24 hrs at PKPD breakpoint at 0.375 mg/liter; format: functional; summary of the method: as §1
[9] = fAUC/MIC in osteomyelitis patient serum at 400 mg, po administered for every 24 hrs at PKPD breakpoint at 0.19 mg/liter; format: functional; summary of the method: as §1
[10] = Drug level in osteomyelitis patient cortical bone at 400 mg, po administered for every 24 hrs; format: ADME, organism-based, Bone element; details: human, in vivo
[11] = Drug level in osteomyelitis patient cancellous bone at 400 mg, po administered for every 24 hrs; format: ADME, organism-based; details: human, in vivo

With `COc1c(N2C[C@@H]3CCCN[C@@H]3C2)c(F)cc2c(=O)c(C(=O)O)cn(C3CC3)c12` [MOXIFLOXACIN] as the molecule, how does the fAUC/MIC [1] read?
Its fAUC/MIC is 55.

What about the fAUC/MIC [2] of the same molecule?
The fAUC/MIC was 55.

What about the fAUC/MIC [3] of the same molecule?
The fAUC/MIC was 15.

And the fAUC/MIC [4]?
Its fAUC/MIC is 13.

What about the fAUC/MIC [5] of the same molecule?
Its fAUC/MIC is 13.

What about the MIC90 (Staphylococcus aureus) of the same molecule?
Its MIC90 is 0.125 µg/mL (≈ 0.311 µM).

What about the fAUC/MIC [6] of the same molecule?
The fAUC/MIC was 40.

What about the fAUC/MIC [7] of the same molecule?
The fAUC/MIC was 33.

And the fAUC/MIC [8]?
The fAUC/MIC was 33.

What about the fAUC/MIC [9] of the same molecule?
Its fAUC/MIC is 66.

What about the Drug uptake [10] of the same molecule?
The Drug uptake was 80%.

And the Drug uptake [11]?
Its Drug uptake is 78%.

Reference: ChEMBL document CHEMBL1649178, “Penetration of moxifloxacin into bone evaluated by Monte Carlo simulation” (Antimicrob Agents Chemother, 2009)
